EC50 data for 15 molecules are collected here from ChEMBL document CHEMBL4699465, “Isolation of Isotrichophycin C and Trichophycins G-I from a Collection of Trichodesmium thiebautii” (J Nat Prod, 2020).

The structures appear in SMILES notation. Where only a bound is given, the exact number is not on record here.

In the experiment the test system is N2a. Put plainly: Cytotoxicity against mouse Neuro-2a cells assessed as reduction in cell viability incubated for 72 hrs by MTT assay. In kind it is functional, cell-based. The procedure, abridged:
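Murine neuroblastoma neuro-2A cells were tested over a range of concentrations, with four technical replicates per concentration. Each assay was run in triplicate. Doxorubicin served as the positive control. EC50 was taken from concentration–viability curves.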
Background: Formazan colour is commonly taken as a measure of viable cells.
As for `C#CCCCCC/C(=C/Cl)CC[C@H](O)/C=C(\C)[C@H](O)CC=C`, the half-maximal effective concentration (EC50) was above 50 µM.
Then `COC1=CC(=O)O[C@@H]([C@H](C)C[C@H](C)CC(C)=O)C1`, with above 100 µM.
The result for `C#CCCC/C(=C/Cl)C[C@H](O)CC[C@@H](C)C[C@@H](C)[C@H](O)CCCC[C@@H](C)[C@H](O)CC=C` reads 12 µM.
The result for `C[C@H](CC[C@@H](O)C/C(=C/Cl)CCCC#CBr)C[C@@H](C)[C@@H](O)C/C=C/Cl` reads above 100 µM; that for `C=CC[C@@H](OC(C)=O)[C@H](C)CCCC[C@@H](OC(C)=O)[C@H](C)C[C@H](C)CC[C@H](C/C(=C\Cl)Cc1ccccc1)OC(C)=O`, above 100 µM.
As to `C[C@H](CC[C@@H](O)C/C(=C/Cl)Cc1ccccc1)C[C@@H](C)[C@@H](O)C/C=C/Cl`, the EC50 is 24 µM.
Take `C[C@H](CC[C@@H](O)C/C(=C\Cl)Cc1ccccc1)C[C@@H](C)[C@@H](O)C/C=C/Cl`: the EC50 turned out to be 13 µM.
For `CCC(=O)N(C)CCC/C(=C\Cl)C/C=C(\C)C[C@@H](C)C[C@@H](C)[C@H]1CC(OC)=CC(=O)O1`, the EC50 amounted to 14 µM.
For the molecule `C#CCCC/C(=C\Cl)C[C@H](O)CC[C@@H](C)C[C@@H](C)[C@@H](O)C/C=C/Cl`, the EC50 was 40 µM.
For `C=CC[C@@H](O)[C@H](C)CCCC[C@@H](O)[C@H](C)C[C@H](C)CC[C@@H](O)C/C(=C\Cl)Cc1ccccc1`, the concentration for a half-maximal effect (EC50) was found to be 6.5 µM.
Consider `C=CC[C@H](O)[C@H](C)C[C@H](C)CC[C@@H](O)C/C(=C\Cl)Cc1ccccc1`, for which the 50% effective concentration (EC50) was 8.4 µM.
Consider `COC1=CC(=O)O[C@@H]([C@H](C)C[C@H](C)CC[C@@H](O)C/C(=C/Cl)Cc2ccccc2)C1`, for which the half-maximal effective concentration (EC50) was found to be 15 µM.
`CC(=O)O[C@H](CC[C@@H](C)C[C@@H](C)[C@H](C/C=C/Cl)OC(C)=O)C/C(=C\Cl)Cc1ccccc1`: the 50% effective concentration (EC50) was above 100 µM.
In the case of `C=CC[C@@H](O)/C(C)=C/[C@@H](O)CC/C(=C\Cl)Cc1ccccc1`, the concentration for a half-maximal effect (EC50) is above 50 µM.
Then `COc1cccc2c1C(=O)c1c(O)c3c(c(O)c1C2=O)C[C@@](O)(C(=O)CO)C[C@@H]3O[C@H]1C[C@H](N)[C@H](O)[C@H](C)O1` [DOXORUBICIN], with 127 µM.

A word on the EC50: it is the concentration needed to bring the measured effect to its halfway point.
